Results as given in ChEMBL document CHEMBL1122333, “Synthesis and biological activities of the Z isomers of carbapenem antibiotics” (J Med Chem, 1983).

Legend:
[1] = (§1) Half-life of 10% mouse kidney homogenate is tested; type: ADME; conditions: 10% mouse kidney homogenate
In short: (§2)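 Carbapenem at 50 μg/mL incubated in 10% mouse kidney homogenate at 30 °C to assess stability to mouse renal enzyme(s).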

Escherichia coli [2] = test: Tested for inhibition of intraperitoneal infection against Escherichia coli O-111; type: functional
In short: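 Protection assay run in Slc:ICR mice. ED50 was calculated by the Reed and Muench method from survival recorded 5 days after infection.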

Klebsiella pneumoniae [3] = test: Tested for beta-lactamase inhibitory activity of the 5,6-cis-carbapenem antibiotic on penicillinase against Klebsiella pneumoniae TN1698; type: functional, organism-based; conditions: for IC50: Klebsiella pneumoniae, read-out: I50
Klebsiella pneumoniae [4] = test: Tested for minimum inhibitory concentration against Klebsiella pneumoniae TN1655 on ampicillin at a concentration of 0.1 ug/mL into the agar plate; type: functional
Proteus vulgaris [5] = test: beta-lactamase inhibitory activity of the 5,6-cis-carbapenem antibiotic on cephalosporinase against Proteus vulgaris GN4413; type: functional, organism-based; conditions: for IC50: Proteus vulgaris, read-out: I50
[6] = tested for minimum inhibitory concentration against […] 12486 on ampicillin at a concentration of 0.1 ug/mL into the agar plate; type: functional
Staphylococcus aureus [7] = test: Tested for beta-lactamase inhibitory activity of the 5,6-cis-carbapenem antibiotic on penicillinase against Staphylococcus aureus 1840; type: functional, organism-based; conditions: read-out: I50
Serratia marcescens [8] = test: beta-lactamase inhibitory activity of the 5,6-cis-carbapenem antibiotic on cephalosporinase against Serratia marcescens TN81; type: functional, organism-based, serratia marcesc; conditions: for IC50: Serratia marcescens, read-out: I50
Proteus vulgaris [9] = test: Minimum inhibitory concentration against Proteus vulgaris GN4815 on cefotiam at a concentration of 0.1 ug/mL into the agar plate
[10] = system: Acinetobacter calcoaceticus; test: Minimum inhibitory concentration against Acinetobacter calcoacet IFO 13006; type: functional
In short: (§3)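 MIC by agar dilution on Trypticase soy agar. Inoculum was one loopful of a 10^8 cfu/mL bacterial suspension.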

Escherichia coli [11] = test: Tested for minimum inhibitory concentration against Escherichia coli O-111; type: functional; in short: as §3
Pseudomonas aeruginosa = test: Tested for minimum inhibitory concentration against Pseudomonas aeruginosa IFO 3455; type: functional
In short: (§4)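 Agar dilution MIC on Trypticase soy agar. Each plate was inoculated with one loopful of a 10^8 cfu/mL bacterial suspension.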

Proteus vulgaris [12] = test: Tested for minimum inhibitory concentration against Proteus vulgaris IFO 3988; type: functional; in short: as §3
Staphylococcus aureus [13] = test: Tested for minimum inhibitory concentration against Staphylococcus aureus 1840 on ampicillin at a concentration of 0.1 ug/mL into the agar plate; type: functional
Serratia marcescens [14] = test: Tested for minimum inhibitory concentration against Serratia marcescens 12648 on cefotiam at a concentration of 0.1 ug/mL into the agar plate
Citrobacter freundii = test: Tested for minimum inhibitory concentration against […] IFO 12681; type: functional; in short: as §4
Proteus vulgaris [15] = test: Tested for minimum inhibitory concentration against Proteus vulgaris GN4815 on cefotiam at a concentration of 0.1 ug/mL into the agar plate
Proteus vulgaris [16] = test: tested for minimum inhibitory concentration against Proteus vulgaris GN4815 on cefotiam at a concentration of 0.1 ug/mL into the agar plate
Klebsiella pneumoniae [17] = test: Tested for minimum inhibitory concentration against Klebsiella pneumoniae TN1655 on ampicillin at a concentration of 0.1 ug/mL into the agar plate
Serratia marcescens [18] = test: Tested for minimum inhibitory concentration against Serratia marcescens IFO 12648; type: functional; in short: as §4
Mus musculus = species on record: Mus musculus; test: as §1; type: ADME; conditions: in vitro; in short: as §2
Enterobacter cloacae = test: Tested for minimum inhibitory concentration against […] IFO 12937; type: functional; in short: as §4
Escherichia coli [19] = test: Tested for minimum inhibitory concentration against Escherichia coli T-7; type: functional; in short: as §4
Klebsiella pneumoniae [20] = test: Tested for minimum inhibitory concentration against Klebsiella pneumoniae DT; type: functional; in short: as §4
Proteus mirabilis = test: Tested for minimum inhibitory concentration against […] IFO 3849; type: functional; in short: as §4
Staphylococcus aureus [21] = test: Tested for minimum inhibitory concentration against Staphylococcus aureus 308 A-1; type: functional; in short: as §4
Morganella morganii = test: Tested for minimum inhibitory concentration against […] IFO 3168; type: functional; in short: as §4
[22] = Escherichia coli, ip, read-out: ED50
[23] = Acinetobacter calcoaceticus, IFO 13006, read-out: MIC
[24] = Pseudomonas aeruginosa, IFO 3455, read-out: MIC

| Compound | half-life [1] [min] | ED50 (Escherichia coli [2]; [22]) [mg/kg] | IC50 (Klebsiella pneumoniae [3]) [ng/mL] | MIC (Klebsiella pneumoniae [4]) [µg/mL] | IC50 (Proteus vulgaris [5]) [µg/mL] | IC50 (Staphylococcus aureus [7]) [µg/mL] | IC50 (Serratia marcescens [8]) [µg/mL] | MIC (Proteus vulgaris [9]) [µg/mL] | MIC (Staphylococcus aureus [13]) [µg/mL] | MIC (Serratia marcescens [14]) [µg/mL] | further results |
| --- | --- | --- | --- | --- | --- | --- | --- | --- | --- | --- | --- |
| CC(=O)N/C=C\SC1=C(C(=O)[O-])N2C(=O)[C@@H](C(C)OS(=O)(=O)[O-])[C@H]2C1.[Na+].[Na+] (some centres undefined) | 42 | > 50 | 1.8 | 25 | 0.00035 | 0.014 | 0.001 | 1.56 | – | – | MIC [6]: 12.5 µg/mL |
| CC(=O)N/C=C/SC1=C(C(=O)[O-])N2C(=O)[C@@H](C(C)(C)OS(=O)(=O)[O-])[C@H]2C1.[Na+].[Na+] | 7 | > 50 | – | – | – | – | – | – | – | – | – |
| CC(=O)N/C=C/SC1=C(C(=O)[O-])N2C(=O)[C@@H](C(C)O)[C@H]2C1.[Na+] (some centres undefined) | 12 | > 50 | – | – | – | – | – | – | – | – | MIC [10, 23]: 3.13 µg/mL; MIC (Escherichia coli [11]; Escherichia coli, read-out: MIC): 0.39 µg/mL; MIC (Pseudomonas aeruginosa; [24]): 100 µg/mL; MIC (Proteus vulgaris [12]; Proteus vulgaris, IFO 3988, read-out: MIC): 3.13 µg/mL |
| CC(=O)N/C=C\SC1=C(C(=O)[O-])N2C(=O)[C@@H](C(C)(C)OS(=O)(=O)[O-])[C@H]2C1.[Na+].[Na+] | 19 | > 50 | 28 | 50 | 0.0038 | 1 | 0.051 | 1.56 | 50 | 25 | – |
| CC(=O)N/C=C/[S+]([O-])C1=C(C(=O)[O-])N2C(=O)[C@@H](C(C)(C)O)[C@H]2C1.[Na+] (stereo in doubt; 2) | – | – | – | – | – | – | – | – | – | – | MIC (Citrobacter freundii): 0.2 µg/mL; ED50 (Escherichia coli [2]): 20 mg/kg; MIC (Escherichia coli [11]): <0.1 µg/mL; MIC (Proteus vulgaris [12]): 3.13 µg/mL |
| CC(=O)N/C=C\[S+]([O-])C1=C(C(=O)[O-])N2C(=O)[C@@H](C(C)OS(=O)(=O)[O-])[C@H]2C1.[Na+].[Na+] (some centres undefined) | – | – | 0.08 | – | 0.00016 | 0.0034 | 0.00034 | 50 | 50 | 25 | – |
| CC(=O)N/C=C\SC1=C(C(=O)[O-])N2C(=O)[C@@H](C(C)(C)O)[C@H]2C1.[Na+] | 19 | > 50 | 220 | 100 | 0.017 | – | 0.0053 | 25 | 12.5 | 12.5 | – |
| CC(=O)[N-]/C=C/SC1=C(C(=O)[O-])N2C(=O)[C@@H](C(C)O)[C@H]2C1.[Na+].[Na+] (some centres undefined) | 40 | 17.7 | 320 | 100 | 1.5 | 0.065 | 0.0011 | – | 1.56 | 25 | MIC (Proteus vulgaris [15]): 400 µg/mL |
| CC(=O)N/C=C/SC1=C(C(=O)[O-])N2C(=O)[C@@H](C(C)OS(=O)(=O)[O-])[C@H]2C1.[Na+].[Na+] (some centres undefined) | 21 | > 50 | – | – | – | – | – | – | – | – | MIC (Pseudomonas aeruginosa; [24]): 3.13 µg/mL |
| CC(=O)N/C=C\[S+]([O-])C1=C(C(=O)[O-])N2C(=O)[C@@H](C(C)O)[C@H]2C1.[Na+] (some centres undefined) | – | – | 2.4 | – | 0.019 | 0.00055 | 0.00029 | – | 6.25 | – | MIC (Proteus vulgaris [16]): 400 µg/mL; MIC (Klebsiella pneumoniae [17]): 100 µg/mL |
| CC(=O)N/C=C/[S+]([O-])C1=C(C(=O)[O-])N2C(=O)[C@@H](C(C)(C)OS(=O)(=O)[O-])[C@H]2C1.[Na+].[Na+] (some centres undefined) | 37 | > 100 | 5.2 | 6.25 | 0.00037 | 0.21 | – | 1.56 | – | 6.25 | I50 (Serratia marcescens [8]): 55 ng/mL; MIC (Serratia marcescens [18]; Serratia marcescens, IFO 12648, read-out: MIC): 12.5 µg/mL |
| CC(=O)N/C=C\[S+]([O-])C1=C(C(=O)[O-])N2C(=O)[C@@H](C(C)(C)O)[C@H]2C1.[Na+] (stereo in doubt; 22) | – | – | – | – | – | 0.59 | – | – | – | – | T1/2 (Mus musculus): > 250 min; MIC (Citrobacter freundii): 12.5 µg/mL; MIC (Enterobacter cloacae): 50 µg/mL; MIC (Escherichia coli [19]): 25 µg/mL; I50 (Klebsiella pneumoniae [3]): 110 ng/mL; MIC (Klebsiella pneumoniae [20]): 12.5 µg/mL; I50 (Proteus vulgaris [5]): 14 ng/mL; MIC (Proteus vulgaris [12]): 100 µg/mL; MIC (Proteus mirabilis): 50 µg/mL; I50 (Serratia marcescens [8]): 3.3 ng/mL; MIC (Serratia marcescens [18]): 25 µg/mL; MIC (Staphylococcus aureus [21]): 3.13 µg/mL; MIC (Morganella morganii): 100 µg/mL |
| CC(=O)N/C=C\[S+]([O-])C1=C(C(=O)[O-])N2C(=O)[C@@H](C(C)(C)O)[C@H]2C1.[Na+] (stereo in doubt; 11) | – | – | – | 3.13 | – | – | – | – | 6.25 | 12.5 | MIC [10, 23]: 50 µg/mL; MIC (Escherichia coli [11]): <0.1 µg/mL; I50 (Klebsiella pneumoniae [3]): 3.8 ng/mL; MIC (Klebsiella pneumoniae [20]): 3.13 µg/mL; I50 (Proteus vulgaris [5]): 1.1 ng/mL; MIC (Proteus vulgaris [12]): 25 µg/mL; MIC (Proteus mirabilis): 12.5 µg/mL; I50 (Serratia marcescens [8]): 0.34 ng/mL; MIC (Serratia marcescens [18]): 3.13 µg/mL; MIC (Morganella morganii): 12.5 µg/mL |
| CC(=O)N/C=C\[S+]([O-])C1=C(C(=O)[O-])N2C(=O)[C@@H](C(C)(C)OS(=O)(=O)[O-])[C@H]2C1.[Na+].[Na+] (some centres undefined) | – | > 50 | 1 | 3.13 | 0.00055 | 0.24 | 0.018 | 0.78 | 50 | 12.5 | – |
| CC(=O)N/C=C/SC1=C(C(=O)[O-])N2C(=O)[C@@H](C(C)(C)O)[C@H]2C1.[Na+] | 8 | > 50 | – | – | – | – | – | – | – | – | – |
| CC(=O)N/C=C/[S+]([O-])C1=C(C(=O)[O-])N2C(=O)[C@@H](C(C)(C)O)[C@H]2C1.[Na+] (stereo in doubt; 20) | – | 28.1 | 80 | – | 0.0028 | 0.54 | 0.00078 | – | – | – | MIC [10]: 12.5 µg/mL; MIC (Citrobacter freundii): 3.13 µg/mL; MIC (Enterobacter cloacae): 25 µg/mL; MIC (Escherichia coli [19]): 25 µg/mL; MIC (Pseudomonas aeruginosa): 25 µg/mL; MIC (Proteus vulgaris [12]): 12.5 µg/mL; MIC (Proteus mirabilis): 12.5 µg/mL; MIC (Staphylococcus aureus [21]): 3.13 µg/mL; MIC (Morganella morganii): 25 µg/mL |
